Active and inactive are the calls of the source. The rule behind the calls is not given here.
How the values were obtained:
Mus musculus [1] = assay: In vivo acute electroshock physical dependence activity in mice; Not active.; type: functional, organism-based
Rattus norvegicus [2] = assay: Geller-cook activity was determined using wilcoxon signed rank test on non punished schedule at dose 1 mg/kg.; type: functional
How it was run: (§1)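 Geller–Cook conflict schedule with punished and nonpunished response rates recorded per treatment; 6 animals per dose, controls 12–17; each dose compared to its own control by Wilcoxon signed rank test, p < 0.05.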

Rattus norvegicus [3] = assay: Geller-cook activity was determined using wilcoxon signed rank test on punished schedule at dose 1 mg/kg.; type: functional; how it was run: as §1
[4] = Half-life after iv dose of 4.74 mg/kg in rats; type: ADME, organism-based; set-up: dose 4.74 mg/kg, route intravenous; details: rat, in vivo
Rattus norvegicus [5] = assay: Mean number of shocks produced by the compound in rats at a dose of 10 mg/kg was determined by vogel's punished licking assay; type: functional
How it was run: (§2)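 Vogel punished licking test in rats; number of shocks accepted recorded per dose group (n 6–10); each dose compared with the 0 mg/kg group of the same experiment by Wilcoxon rank sum test.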

Rattus norvegicus [6] = assay: Mean number of shocks produced by the compound in rats at a dose of 0.3 mg/kg was determined by vogel's punished licking assay; type: functional; how it was run: as §2
Rattus norvegicus [7] = assay: Mean number of shocks produced by the compound in rats at a dose of 1 mg/kg was determined by vogel's punished licking assay; type: functional; how it was run: as §2
[8] = target: T1, GABA-A receptor; alpha-1/beta-2/gamma-2 (Homo sapiens) (UniProt P14867+P47870+P18507); assay: (§3) In vitro GABA-mediated chloride current in A293 cells expressing GABA-A benzodiazepine receptor alpha-1-beta-2-gamma-2 subunits at 5 uM; type: functional, cell-based; details: HEK293
Mus musculus [9] = species on record: Mus musculus; assay: Ability to antagonize the muscle relaxation effect in mice caused by a benzodiazepine full agonist, triazolam.; type: functional
How it was run: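 Muscle relaxation induced by triazolam; test compound and triazolam given separately, traction scored 30 min after dosing; ED50 for blocking the relaxant effect.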

[10] = target: T1, GABA-A receptor; alpha-1/beta-2/gamma-2 (Homo sapiens); assay: as §3; type: functional, cell-based; details: HEK293; remark: listed apart in the source
Rattus norvegicus [11] = assay: Mean number of shocks produced by the compound in rats at a dose of 0 mg/kg was determined by vogel's punished licking assay; type: functional; how it was run: as §2
[12] = target: GABA-A receptor; anion channel; assay: (§4) Displacement of [3H]flunitrazepam from GABA-A benzodiazepine receptor of rat cortical membranes; type: cell membranes, Membrane
How it was run: (§5)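 Rat membranes incubated 60 min at 4 °C with [3H]flunitrazepam, 50 µg membrane protein and graded test drug in 200 µL containing NaCl, 10 mM Hepes/Tris pH 7.4 and 1 mM MgCl2; bound ligand separated by rapid filtration on GF/B; mean affinity, SE ≤10% of mean.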

[13] = target: T2, GABA-A receptor; anion channel (Rattus norvegicus) (UniProt O09028+P15431+P18506+P18508+P19969+P20236+P23574+P23576+P28471+P28473+P30191+P62813+P63079+P63138+Q91ZM7+Q9ES14); assay: as §4; type: cell membranes; set-up: concentration or dose not given beside the values; details: Membrane, concentration not given here; how it was run: as §5
[14] = target: GABA A receptor alpha-3/beta-2/gamma-2 (Homo sapiens) (UniProt P47870+P18507+P34903); assay: In vitro GABA-mediated chloride current in A293 cells expressing GABA-A benzodiazepine receptor alpha-3-beta-2-gamma-2 subunits at 5 uM; type: functional, cell-based; details: HEK293
Rattus norvegicus [15] = assay: Geller-cook activity was determined using wilcoxon signed rank test on non punished schedule at dose 3 mg/kg.; type: functional; how it was run: as §1
Rattus norvegicus [16] = assay: Mean number of shocks in vogel''s punished licking assay in rats by 3 mg/kg Diazepam; type: functional; how it was run: as §2
Rattus norvegicus [17] = assay: Mean number of shocks produced by the compound in rats at a dose of 3 mg/kg was determined by vogel's punished licking assay; type: functional; how it was run: as §2
[18] = target: T2, GABA-A receptor; anion channel (Rattus norvegicus); assay: Shift in [35S]TBPS binding to GABA-A Benzodiazepine receptor of rat brain membrane
Rattus norvegicus [19] = assay: Area under curve was determined for the compound after iv dose of 4.74 mg/kg in rats; type: ADME, organism-based; set-up: dose 4.74 mg/kg, route intravenous; details: in vivo
Rattus norvegicus [20] = assay: Geller-cook activity was determined using wilcoxon signed rank test on punished schedule at dose 0.3 mg/kg.; type: functional; how it was run: as §1
Mus musculus [21] = assay: In vivo efficacy is evaluated by percent control of cerebellar GMP levels in (drug+stress) treated mice/mice under stress; type: functional; set-up: concentration or dose not given beside the values
How it was run: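 Male CF-1 mice given drug orally in vehicle 122 before electric footshock stress, controls given vehicle (1 mL/100 g); killed 30 min after treatment; cerebellum homogenized in 1% perchloric acid, iced 30 min, boiled 5 min, spun 17000g 20 min; supernatant cGMP by radioimmunoassay, expressed as % of stress control.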

Rattus norvegicus [22] = assay: Geller-cook activity was determined using wilcoxon signed rank test on non punished schedule at dose 0.3 mg/kg.; type: functional; how it was run: as §1
Rattus norvegicus [23] = assay: In vivo efficacy evaluated for ability to antagonize metrazole induced clonic convulsions in rat after ip injection; type: functional
Rattus norvegicus [24] = assay: Geller-cook activity was determined using wilcoxon signed rank test on punished schedule at dose 3 mg/kg.; type: functional; how it was run: as §1
Rattus norvegicus [25] = assay: Total plasma clearance was determined for the compound after iv dose of 4.74 mg/kg in rats; type: ADME, organism-based; set-up: dose 4.74 mg/kg, route intravenous; details: in vivo
[26] = Time at which Cmax was reached was determined after po dose of 5.22 mg/kg of compound in rats; type: ADME, organism-based; set-up: dose 5.22 mg/kg, route oral; details: rat, in vivo
How it was run: (§6)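 Male Sprague–Dawley rats dosed orally with compound in a solution formulation, n = 3–4 per compound; serum drug concentrations measured over time, lower limit of quantitation 50 ng/mL. Tmax reported as the range of observed values across animals.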

Rattus norvegicus [27] = assay: Geller-cook activity was determined using wilcoxon signed rank test on non punished schedule at dose 1 mg/kg in rats; type: functional; how it was run: as §1
[28] = Area under curve was determined for the compound after po dose of 5.22 mg/kg in rats; type: ADME, organism-based; set-up: dose 5.22 mg/kg, route oral; details: rat, in vivo
[29] = Half-life after iv dose of 5.10 mg/kg in rats; type: ADME, organism-based; set-up: dose 5.1 mg/kg, route intravenous; details: rat, in vivo, 5.1 mg/kg
[30] = Area under curve was determined for the compound after iv dose of 5.10 mg/kg in rats; type: ADME, organism-based; set-up: dose 5.1 mg/kg, route intravenous; details: rat, in vivo, 5.1 mg/kg
[31] = Oral bioavailability in rats at a dose of 5.22 mg/kg; type: ADME, organism-based; details: rat, in vivo
[32] = Maximum serum concentration after po dose of 5.22 mg/kg in rats; type: ADME, organism-based; set-up: dose 5.22 mg/kg, route oral; details: rat
[33] = Total plasma clearance after iv dose of 5.10 mg/kg in rats; type: ADME, organism-based; set-up: dose 5.1 mg/kg, route intravenous; details: rat, 5.1 mg/kg, read-out: Clp (converted)
Rattus norvegicus [34] = assay: Mean number of shocks produced by CDPZ in rats at a dose of 12 mg/kg was determined by vogel's punished licking assay; type: functional; how it was run: as §2
Rattus norvegicus [35] = assay: Geller-cook activity was determined using wilcoxon signed rank test on punished schedule at dose 1 mg/kg in rats; type: functional; how it was run: as §1
Rattus norvegicus [36] = assay: Geller-cook activity was determined using wilcoxon signed rank test on punished schedule at dose 3 mg/kg in rats; type: functional; how it was run: as §1
Mus musculus [37] = assay: In vivo acute electroshock physical dependence activity in mice; Active; type: functional, organism-based
Rattus norvegicus [38] = assay: Geller-cook activity was determined using wilcoxon signed rank test on non punished schedule at dose 3 mg/kg in rats; type: functional; how it was run: as §1
[39] = Half-life after po dose of 5.22 mg/kg in rats; type: ADME, organism-based; set-up: dose 5.22 mg/kg, route oral; details: rat, in vivo
[40] = Maximum serum concentration was determined for the compound after po dose of 5.01 mg/kg in rats; type: ADME, organism-based; set-up: dose 5.01 mg/kg, route oral; details: rat
[41] = Area under curve was determined for the compound after iv dose of 5.06 in rats; type: ADME, organism-based; details: rat, in vivo
[42] = Area under curve was determined for the compound after po dose of 5.01 mg/kg in rats; type: ADME, organism-based; set-up: dose 5.01 mg/kg, route oral; details: rat, in vivo
[43] = Half-life after po dose of 5.01 mg/kg in rats; type: ADME, organism-based; set-up: dose 5.01 mg/kg, route oral; details: rat, in vivo
Mus musculus [44] = assay: In vivo acute electroshock physical dependence activity in mice; Inactive; type: functional, organism-based
[45] = Half-life after iv dose of 5.06 mg/kg in rats; type: ADME, organism-based; set-up: dose 5.06 mg/kg, route intravenous; details: rat, in vivo
[46] = Time at which Cmax was reached was determined for the compound after po dose of 5.01 mg/kg in rats; type: ADME, organism-based; set-up: dose 5.01 mg/kg, route oral; details: rat, in vivo; how it was run: as §6
[47] = Total plasma clearance Clp was determined for the compound after iv dose of 5.06 mg/kg in rats; type: ADME, organism-based; set-up: dose 5.06 mg/kg, route intravenous; details: rat, read-out: Clp (converted)
[48] = Oral bioavailability at a dose of 5.01 mg/kg in rats; type: ADME, organism-based; details: rat, in vivo
[49] = Half-life after po dose of 5.46 mg/kg in rats; type: ADME, organism-based; set-up: dose 5.46 mg/kg, route oral; details: rat, in vivo
[50] = target: T2, GABA-A receptor; anion channel (Rattus norvegicus); assay: Inhibition of [35S]TBPS binding to GABA-A Benzodiazepine receptor of rat brain membranes; type: cell membranes; details: Membrane
[51] = Area under curve was determined for the compound after po dose of 5.46 mg/kg in rats; type: ADME, organism-based; set-up: dose 5.46 mg/kg, route oral; details: rat, in vivo
[52] = Maximum serum concentration after po dose of 5.46 mg/kg in rats; type: ADME, organism-based; set-up: dose 5.46 mg/kg, route oral; details: rat
[53] = Time at which Cmax was reached was determined for the compound after po dose of 5.46 mg/kg in rats; type: ADME, organism-based; set-up: dose 5.46 mg/kg, route oral; details: rat, in vivo; how it was run: as §6

Compound	Acute electroshock activity (Mus musculus [1])	Mean no. of shocks (Rattus norvegicus [5])	Mean no. of shocks (Rattus norvegicus [6])	Mean no. of shocks (Rattus norvegicus [7])	Change in Cl- current [8]	ED50 (Mus musculus [9]) [mg/kg]	Change in Cl- current [10]	Mean no. of shocks (Rattus norvegicus [11])	Ki [12] [nM]	inhibition [13] [%]	Change in Cl- current [14]	Mean no. of shocks (Rattus norvegicus [17])	Shift [18]	Control (Mus musculus [21]) [%]	ED50 (Rattus norvegicus [23]) [mg/kg]	Mean no. of shocks (Rattus norvegicus [34])	other results
C[C@@H]1CN(C(=O)N2Cc3c(C(=O)OC(C)(C)C)ncn3-c3ccc(Cl)cc32)C[C@H](C)N1C	inactive	18	8	7	1	7	-0.2	8.4	4.48	86	1	18	-0.06	36	14.8		Gellar cook activity (Rattus norvegicus [2]): 56; Gellar cook activity (Rattus norvegicus [3]): 53; half-life [4]: 0.57 h; Gellar cook activity (Rattus norvegicus [15]): 36; Mean no. of shocks (Rattus norvegicus [16]): 13; AUC (Rattus norvegicus [19]): 3570 ng·h/mL; Gellar cook activity (Rattus norvegicus [20]): 22; Gellar cook activity (Rattus norvegicus [22]): 38; Gellar cook activity (Rattus norvegicus [24]): 65; Clp (Rattus norvegicus [25]): 45.2 mL/min/kg
CCCC(=O)O.C[C@@H]1CN(C(=O)N2Cc3c(C(=O)OC(C)(C)C)ncn3-c3ccc(Cl)cc32)C[C@H](C)N1		12	5.3	3.1	0.85	> 30	0.3	3.8	3.27	71	0.54	5.7	0.48	64	3.7	19	Tmax [26]: 0.5 h; Gellar cook activity (Rattus norvegicus [27]): 47; AUC [28]: 3570 ng·h/mL; half-life [29]: 1.2 h; AUC [30]: 3540 ng·h/mL; bioavailability [31]: 101%; Cmax [32]: 1170 ng/mL; clearance [33]: 25.2 mL/min/kg; Gellar cook activity (Rattus norvegicus [35]): 46; Gellar cook activity (Rattus norvegicus [36]): 27; Acute electroshock activity (Mus musculus [37]): Active; Gellar cook activity (Rattus norvegicus [38]): 43; half-life [39]: 1.8 h
C[C@H]1CN(C(=O)N2Cc3c(C(=O)OC(C)(C)C)ncn3-c3ccc(Cl)cc32)C[C@H](C)N1		8.8	3.9	5.2	1.05	> 30	0.4	3.3	16.7	45		5.6	0.37	69	7.4	14.8	Cmax [40]: 660 ng/mL; AUC [41]: 5010 ng·h/mL; AUC [42]: 2620 ng·h/mL; half-life [43]: 2.4 h; Acute electroshock activity (Mus musculus [44]): inactive; half-life [45]: 1.5 h; Tmax [46]: 0.25 h; clearance [47]: 17.8 mL/min/kg; bioavailability [48]: 54%
CC(C)(C)OC(=O)c1ncn2c1CN(C(=O)N1CCCC1)c1cc(Cl)ccc1-2.CCCC(=O)O	inactive					14	0.38		2.56					105	29.7		half-life [49]: 7.6 h; Shift [50]: 0.53; AUC [51]: 3680 ng·h/mL; Cmax [52]: 330 ng/mL; Tmax [53]: 1 h

Source: ChEMBL document CHEMBL1132620, “Piperazine imidazo[1,5-a]quinoxaline ureas as high-affinity GABAA ligands of dual functionality” (J Med Chem, 1999)
